Data set [1] addresses GTPase KRas (Homo sapiens, UniProt P01116, G12D). Kind of data set: Inhibition of recombinant biotinylated KRAS G12D mutant (unknown origin) assessed as inhibition of SOS-catalyzed nucleotide exchange preincubated for 60 mins followed by addition of human SOS protein and unlabeled GTP and measured after 60 mins by TR-FRET analysis. In a few lines: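 Biotinylated KRAS G12D was treated in EDTA buffer (1 h, RT), then loaded at 90 nM with 900 nM Bodipy-GDP and 15 nM Tb-streptavidin in Mg2+ buffer, HEPES pH 7.5 (6 h, RT). It was used at 1.5 nM assay solution with a 10-point, 3-fold DMSO compound series for 60 min at RT. A solution of 120 nM human SOS plus GTP was added for 60 min. The read-out was TR-FRET at 520/495 nm, normalized to DMSO and saturating-inhibitor controls, with a 4-parameter fit.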

The nature of data set [2]: Stability in human HeLa cell homogenate assessed as half life by LC-MS/MS analysis. In kind it is ADME, cell-based. Summed up:
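HeLa cells suspended at 1 × 10^6 cells/mL, probe-sonicated on ice until homogeneous, stored frozen at –20 °C. Peptides incubated with homogenate (1 × 10^6 cells/mL equivalent); peptide loss over time quantified by LC-MS/MS to derive t1/2.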

*1 amine or outer side, *2 acyl side, *3 side chain or, on linkers, in order; H or OH if unused. Where a SMILES comes first, the peptide text is derived from it. Bridges are numbered along the chain shown (N, C = ends). [ ]: non-standard residue; d: D form. Phe(3,4,5-F3) = N[C@@H](Cc1cc(F)c(F)c(F)c1)C(=O)O; Pro(trans-3-OAllyl) = C=CCO[C@H]1CCN[C@@H]1C(=O)O; X2 = O=C([C@@H]1[C@H]2CC[C@H](C2)N1[*:1])[*:2]; Pro(3R-Ph) = O=C(O)[C@H]1NCC[C@@H]1c1ccccc1; Ala(4-thiazolyl) = N[C@@H](Cc1cscn1)C(=O)O; Bip = N[C@@H](Cc1ccc(-c2ccccc2)cc1)C(=O)O; Dip = N[C@H](C(=O)O)C(c1ccccc1)c1ccccc1; X5 = C[C@H]1CCN([*:1])[C@@H]1C(=O)[*:2]; Ala(cPent) = N[C@@H](CC1CCCC1)C(=O)O; Abu(4-CN) = N#CCC[C@H](N)C(=O)O; Aad = N[C@@H](CCCC(=O)O)C(=O)O; Cha = N[C@@H](CC1CCCCC1)C(=O)O; Ahp(2) = CCCCC[C@H](N)C(=O)O; Cba = N[C@@H](CC1CCC1)C(=O)O; Nle = CCCC[C@H](N)C(=O)O; Dab = NCC[C@H](N)C(=O)O; Nva = CCC[C@H](N)C(=O)O

GTPase KRas, sequence (P01116 whole entry G12D): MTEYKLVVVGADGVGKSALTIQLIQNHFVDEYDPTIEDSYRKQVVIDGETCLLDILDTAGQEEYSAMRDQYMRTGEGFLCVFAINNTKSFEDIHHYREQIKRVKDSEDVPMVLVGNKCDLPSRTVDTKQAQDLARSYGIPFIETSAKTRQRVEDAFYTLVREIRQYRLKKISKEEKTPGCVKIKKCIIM

`CCC[C@@H]1NC(=O)[C@H](CC2CCCCC2)NC(=O)[C@H](CC(C)C)NC(=O)[C@@H]2CCCN2C(=O)[C@@H](NC(=O)[C@H](CCCNC(=N)N)NC(=O)[C@H](CCCNC(=N)N)NC(C)=O)CSSC[C@@H](C(=O)N[C@@H](CCCNC(=N)N)C(=O)N[C@@H](CCCNC(=N)N)C(N)=O)NC(=O)[C@H](C(C)C)NC(=O)[C@@H]2CCCN2C(=O)[C@H](CC(=O)O)NC(=O)[C@H](Cc2ccc(O)cc2)NC(=O)[C@H](CO)NC1=O` (Ac-RRCPL[Cha][Nva]SYDPVCRR-NH2; disulfide 3-13): the IC50 in data set [1] was > 11100 nM. In data set [2], the half-life was determined as 27 min.
In the same order, the values of `CCC[C@@H]1NC(=O)[C@H](Cc2ccc(-c3ccccc3)cc2)NC(=O)[C@H](CC(C)C)NC(=O)[C@@H]2CCCN2C(=O)[C@@H](NC(=O)[C@H](CCCNC(=N)N)NC(=O)[C@H](CCCNC(=N)N)NC(C)=O)CSSC[C@@H](C(=O)N[C@@H](CCCNC(=N)N)C(=O)N[C@@H](CCCNC(=N)N)C(N)=O)NC(=O)[C@H](C(C)C)NC(=O)[C@@H]2CCCN2C(=O)[C@H](CC(=O)O)NC(=O)[C@H](Cc2ccc(O)cc2)NC(=O)[C@H](CO)NC1=O` (Ac-RRCPL[Bip][Nva]SYDPVCRR-NH2; disulfide 3-13) are 604 nM and 26 min.
Take `CC[C@H](C)[C@@H]1NC(=O)[C@H](Cc2ccc(-c3ccccc3)cc2)NC(=O)[C@H](CC2CCC2)NC(=O)[C@@H]2[C@@H](c3ccccc3)CCN2C(=O)[C@@H](NC(=O)[C@H](CCCNC(=N)N)NC(=O)[C@H](CCCNC(=N)N)NC(C)=O)CSSC[C@@H](C(=O)N[C@@H](CCCNC(=N)N)C(=O)N[C@@H](CCCNC(=N)N)C(N)=O)NC(=O)[C@H](C(C)C)NC(=O)[C@@H]2CCCN2C(=O)[C@H](CC(=O)O)NC(=O)[C@H](Cc2ccc(O)cc2)NC(=O)[C@H](CO)NC1=O` (Ac-RRC[Pro(3R-Ph)][Cba][Bip]ISYDPVCRR-NH2; disulfide 3-13): the IC50 in data set [1] amounted to 7 nM.
As for `CC(=O)N[C@@H](CCCNC(=N)N)C(=O)N[C@@H](CCCNC(=N)N)C(=O)N[C@H]1CSSC[C@@H](C(=O)N[C@@H](CCCNC(=N)N)C(=O)N[C@@H](CCCNC(=N)N)C(N)=O)NC(=O)[C@H](C(C)C)NC(=O)[C@@H]2CCCN2C(=O)[C@H](CC(=O)O)NC(=O)[C@H](Cc2ccc(O)cc2)NC(=O)[C@H](CO)NC(=O)[C@H](CC2CCCC2)NC(=O)[C@H](Cc2ccc(O)cc2)NC(=O)[C@H](CC(C)C)NC(=O)[C@@H]2CCCN2C1=O` (Ac-RRCPLY[Ala(cPent)]SYDPVCRR-NH2; disulfide 3-13), the IC50 in data set [1] was > 11100 nM. Also, the half-life in data set [2] was 23 min.
The like results for `CC[C@H](C)[C@@H]1NC(=O)[C@H](Cc2ccc(-c3ccccc3)cc2)NC(=O)[C@H](CC(C)C)NC(=O)[C@@H]2CCCN2C(=O)[C@@H](NC(=O)[C@H](CCCNC(=N)N)NC(=O)[C@H](CCCNC(=N)N)NC(C)=O)CSSC[C@@H](C(=O)N[C@@H](CCCNC(=N)N)C(=O)N[C@@H](CCCNC(=N)N)C(N)=O)NC(=O)[C@H](C(C)C)NC(=O)[C@@H]2CCCN2C(=O)[C@H](CC(=O)O)NC(=O)[C@H](Cc2ccc(O)cc2)NC(=O)[C@H](CO)NC1=O` (Ac-RRCPL[Bip]ISYDPVCRR-NH2; disulfide 3-13) were, in that order, 7 nM and 55 min.
For `CC(=O)N[C@@H](CCCNC(=N)N)C(=O)N[C@@H](CCCNC(=N)N)C(=O)N[C@H]1CSSC[C@@H](C(=O)N[C@@H](CCCNC(=N)N)C(=O)N[C@@H](CCCNC(=N)N)C(N)=O)NC(=O)[C@H](C(C)C)NC(=O)[C@@H]2CCCN2C(=O)[C@H](CC(=O)O)NC(=O)[C@H](Cc2ccc(O)cc2)NC(=O)[C@H](CO)NC(=O)[C@H](CC2CCCC2)NC(=O)[C@H](CC2CCCCC2)NC(=O)[C@H](CC(C)C)NC(=O)[C@@H]2CCCN2C1=O` (Ac-RRCPL[Cha][Ala(cPent)]SYDPVCRR-NH2; disulfide 3-13), the 50% inhibitory concentration (IC50) in data set [1] was > 11100 nM. For the same molecule, the half-life in data set [2] turned out to be 21 min.
Regarding `CC[C@H](C)[C@@H]1NC(=O)[C@H](Cc2ccc(-c3ccccc3)cc2)NC(=O)[C@H](CC(C)C)NC(=O)[C@@H]2[C@@H](c3ccccc3)CCN2C(=O)[C@@H](NC(=O)[C@H](CCCNC(=N)N)NC(=O)[C@H](CCCNC(=N)N)NC(C)=O)CSSC[C@@H](C(=O)N[C@@H](CCCNC(=N)N)C(=O)N[C@@H](CCCNC(=N)N)C(N)=O)NC(=O)[C@H](C(C)C)NC(=O)[C@@H]2CCCN2C(=O)[C@H](CC(=O)O)NC(=O)[C@H](Cc2ccc(O)cc2)NC(=O)[C@H](CO)NC1=O` (Ac-RRC[Pro(3R-Ph)]L[Bip]ISYDPVCRR-NH2; disulfide 3-13), in data set [1], the IC50 stood at 1 nM.
As to `CC[C@H](C)[C@@H]1NC(=O)[C@H](Cc2ccc(-c3ccccc3)cc2)NC(=O)[C@H](CC(C)C)NC(=O)[C@@H]2[C@H]3CC[C@H](C3)N2C(=O)[C@@H](NC(=O)[C@H](CCCNC(=N)N)NC(=O)[C@H](CCCNC(=N)N)NC(C)=O)CSSC[C@@H](C(=O)N[C@@H](CCCNC(=N)N)C(=O)N[C@@H](CCCNC(=N)N)C(N)=O)NC(=O)[C@H](C(C)C)NC(=O)[C@@H]2CCCN2C(=O)[C@H](CC(=O)O)NC(=O)[C@H](Cc2ccc(O)cc2)NC(=O)[C@H](CO)NC1=O` (Ac-RRC[X2]L[Bip]ISYDPVCRR-NH2; disulfide 3-13), in data set [1], the IC50 was determined as 201 nM.
Consider `CCCC[C@@H]1NC(=O)[C@H]([C@@H](C)CC)NC(=O)[C@H](Cc2ccc(O)cc2)NC(=O)[C@H](CC(C)C)NC(=O)[C@@H]2CCCN2C(=O)[C@@H](NC(=O)[C@H](CCCNC(=N)N)NC(=O)[C@H](CCCNC(=N)N)NC(C)=O)CSSC[C@@H](C(=O)N[C@@H](CCCNC(=N)N)C(=O)N[C@@H](CCCNC(=N)N)C(N)=O)NC(=O)[C@H](C(C)C)NC(=O)[C@@H]2CCCN2C(=O)[C@H](CC(=O)O)NC(=O)[C@H](Cc2ccc(O)cc2)NC1=O` (Ac-RRCPLYI[Nle]YDPVCRR-NH2; disulfide 3-13), for which the IC50 in data set [1] is > 11100 nM. Also, the half-life in data set [2] is 25 min.
In the same order, the values of `CC[C@H](C)[C@@H]1NC(=O)[C@H](Cc2ccc(O)cc2)NC(=O)[C@H](CC(C)C)NC(=O)[C@@H]2CCCN2C(=O)[C@@H](NC(=O)[C@H](CCCNC(=N)N)NC(=O)[C@H](CCCNC(=N)N)NC(C)=O)CSSC[C@@H](C(=O)N[C@@H](CCCNC(=N)N)C(=O)N[C@@H](CCCNC(=N)N)C(N)=O)NC(=O)[C@H](C(C)C)NC(=O)[C@@H]2CCCN2C(=O)[C@H](CC(=O)O)NC(=O)[C@H](C(c2ccccc2)c2ccccc2)NC(=O)[C@H](CCN)NC1=O` (Ac-RRCPLYI[Dab][Dip]DPVCRR-NH2; disulfide 3-13) are > 11100 nM and 34 min.
Take `C=CCO[C@H]1CCN2C(=O)[C@@H](NC(=O)[C@H](CCCNC(=N)N)NC(=O)[C@H](CCCNC(=N)N)NC(C)=O)CSSC[C@@H](C(=O)N[C@@H](CCCNC(=N)N)C(=O)N[C@@H](CCCNC(=N)N)C(N)=O)NC(=O)[C@H](C(C)C)NC(=O)[C@@H]3CCCN3C(=O)[C@H](CC(=O)O)NC(=O)[C@H](Cc3ccc(O)cc3)NC(=O)[C@H](CO)NC(=O)[C@H]([C@@H](C)CC)NC(=O)[C@H](Cc3ccc(-c4ccccc4)cc3)NC(=O)[C@H](CC3CCC3)NC(=O)[C@H]12` (Ac-RRC[Pro(trans-3-OAllyl)][Cba][Bip]ISYDPVCRR-NH2; disulfide 3-13): in data set [1], the IC50 stood at 2 nM.
Still for that read-out and setting: under `CC[C@H](C)[C@@H]1NC(=O)[C@H](Cc2ccc(O)cc2)NC(=O)[C@H](CC(C)C)NC(=O)[C@@H]2CCCN2C(=O)[C@@H](NC(=O)[C@H](CCCNC(=N)N)NC(=O)[C@H](CCCNC(=N)N)NC(C)=O)CSSC[C@@H](C(=O)N[C@@H](CCCNC(=N)N)C(=O)N[C@@H](CCCNC(=N)N)C(N)=O)NC(=O)[C@H](C(C)C)NC(=O)[C@@H]2CCCN2C(=O)[C@H](CC(=O)O)NC(=O)[C@H](Cc2cc(F)c(F)c(F)c2)NC(=O)[C@H](Cc2cscn2)NC1=O` (Ac-RRCPLYI[Ala(4-thiazolyl)][Phe(3,4,5-F3)]DPVCRR-NH2; disulfide 3-13) stands > 11100 nM; under `CC[C@H](C)[C@@H]1NC(=O)[C@H](Cc2ccc(-c3ccccc3)cc2)NC(=O)[C@H](CC(C)C)NC(=O)[C@@H]2CCCN2C(=O)[C@@H](NC(=O)[C@H](CCCNC(=N)N)NC(=O)[C@H](CCCNC(=N)N)NC(C)=O)CSSC[C@@H](C(=O)N[C@@H](CCCNC(=N)N)C(=O)N[C@@H](CCCNC(=N)N)C(N)=O)NC(=O)[C@H](CCC#N)NC(=O)[C@@H]2CCCN2C(=O)[C@H](CC(=O)O)NC(=O)[C@H](Cc2ccc(O)cc2)NC(=O)[C@H](CO)NC1=O` (Ac-RRCPL[Bip]ISYDP[Abu(4-CN)]CRR-NH2; disulfide 3-13), 24 nM.
Still for that read-out and setting: under `CC[C@H](C)[C@@H]1NC(=O)[C@H](Cc2ccc(-c3ccccc3)cc2)NC(=O)[C@H](CC(C)C)NC(=O)[C@@H]2CCCN2C(=O)[C@@H](NC(=O)[C@H](CCCNC(=N)N)NC(=O)[C@H](CCCNC(=N)N)NC(C)=O)CSSC[C@@H](C(=O)N[C@@H](CCCNC(=N)N)C(=O)N[C@@H](CCCNC(=N)N)C(N)=O)NC(=O)[C@H](CCCC(=O)O)NC(=O)[C@@H]2[C@@H](C)CCN2C(=O)[C@H](CC(=O)O)NC(=O)[C@H](Cc2ccc(O)cc2)NC(=O)[C@H](CO)NC1=O` (Ac-RRCPL[Bip]ISYD[X5][Aad]CRR-NH2; disulfide 3-13) stands 43 nM; under `CCCCC[C@@H]1NC(=O)[C@@H]2CCCN2C(=O)[C@H](CC(=O)O)NC(=O)[C@H](Cc2ccc(O)cc2)NC(=O)[C@H](CO)NC(=O)[C@H]([C@@H](C)CC)NC(=O)[C@H](Cc2ccc(-c3ccccc3)cc2)NC(=O)[C@H](CC(C)C)NC(=O)[C@@H]2CCCN2C(=O)[C@@H](NC(=O)[C@H](CCCNC(=N)N)NC(=O)[C@H](CCCNC(=N)N)NC(C)=O)CSSC[C@@H](C(=O)N[C@@H](CCCNC(=N)N)C(=O)N[C@@H](CCCNC(=N)N)C(N)=O)NC1=O` (Ac-RRCPL[Bip]ISYDP[Ahp(2)]CRR-NH2; disulfide 3-13), 5 nM.

Usually IC50 stands for the concentration at which inhibition is half-maximal. The term half-life denotes how long it takes for the measured level to halve.

Source of the values: ChEMBL document CHEMBL5131563, “Accelerated Identification of Cell Active KRAS Inhibitory Macrocyclic Peptides using Mixture Libraries and Automated Ligand Identification System (ALIS) Technology” (J Med Chem, 2022).
